# Test results taken from PubChem BioAssay AID463111 (Johns Hopkins Ion Channel Center, 2010).
# In all, about 310,000 compounds went through this assay and about 2,800 (0.9%) were called active.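 Rule for the calls: active = B-score of the integrated calcium signal more than 4 SD below the library mean, with starting fluorescence not abnormally high; inactive = the rest.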 The full list was thinned out, with actives kept by preference. Residues, ends and D or L forms follow the SMILES beside them. *: point of attachment. Bz = O=C(c1ccccc1)*
# Test: enhancers of RGS4 function in calcium signaling – cell-based, HEK293 M3R inducible RGS4, calcium flux, primary screen (AID 463111);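 for B-score: negative B-score means reduced calcium response which marks RGS4 activation or potentiation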
# Settings: HEK293 M3R/inducible RGS4, carbachol calcium flux Fluo4, at 10 µM; active compounds read low
# How it was run: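 test system = HEK293 cells with stable M3R and inducible RGS4 | schedule = recording 10 s baseline at 1 Hz, 100 s post-agonist | technique = Fluo4-AM (2 µM) calcium-flux fluorescence, kinetic read | measure = Agonist-evoked peak-minus-minimum fluorescence over baseline, integrated ratio, B score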
row,Structure (SMILES),B-score
1,COc1ccc(-c2csc3ncnc(Oc4ccc5c(C)cc(=O)oc5c4)c23)cc1,inactive
2,O=c1[nH]cccc1-c1nc2ccccc2n1Cc1ccc(Cl)cc1,inactive
3,O=C(CN1C(=O)COc2ccccc21)NCCN1CCc2ccccc2C1,inactive
4,Cc1ccc(-n2c(-c3ccc(Cl)cc3)n[nH]c2=S)cc1,inactive
5,CN(C)CCCN1C(=O)CSC1c1ccc([N+](=O)[O-])cc1 (stereo unspecified),inactive
6,C/C=C(\C)C(=O)N1CC2(CC(c3cccc(NC(=O)CCCCC)c3)=NO2)C[C@@H]1C(N)=O (stereo partly specified),inactive
7,CCOC(=O)C1C(c2ccc(Cl)cc2)NC(=S)NC1(O)C(F)(F)F (stereo unspecified),inactive
8,O=[N+]([O-])c1cc([N+](=O)[O-])c(Oc2cc(F)cc(F)c2F)cc1NN1CCCCC1,-7.39 (active)
9,Cc1ccc(OCCOc2cccc(/C=N/NC(N)=O)c2)cc1,inactive
10,C[N+](C)(C)CCNC(=O)c1cc[n+](Cc2ccccc2)c(/C=N/O)c1,inactive
11,CC(CC(=O)Nc1ccc(F)cc1F)S(=O)(=O)c1ccc2c(c1)NC(=O)CO2 (stereo unspecified),inactive
12,COc1ccccc1CCCNC(=O)C1CCC(=O)N(CCN2CCOCC2)C1 (stereo unspecified),inactive
13,Cc1cccc(C(C)C)c1NC(=O)COC(=O)C1CC(=O)N(Cc2ccccc2)C1 (stereo unspecified),inactive
14,Cc1cc(C)c2nc3nc(C)cc(C)c3c(N)c2c1,-7.22 (active)
15,COc1cccc(CNc2nc3nc4c(c(=O)n3[nH]2)CCC4)c1,inactive
16,Cn1nnnc1SCC(=O)N1CCN(C(c2ccccc2)c2ccccc2)CC1,inactive
17,COc1cccc(NC(=O)CN2CCN(c3nc(-c4cccc(OC)c4)cs3)CC2)c1,inactive
18,O=C(N/N=C/c1cccc(OCc2ccccc2)c1)c1ccc(Br)o1,-7.35 (active)
19,O=C(NNC(=S)NCc1ccco1)C(c1ccccc1)c1ccccc1,inactive
20,O=C(c1cc2ccccc2o1)N1CCN(Cc2ccccc2)CC1,inactive
21,COc1ccc(CCN(C)C(=O)C2CCCN(Cc3ccc(OC)c(OC)c3)C2)cc1OC (stereo unspecified),inactive
22,Cc1ccc(NC(=O)COc2ccc(/C=C3/NC(=O)NC3=O)cc2)cc1,inactive
23,COc1ccc(C(=O)/C=C/c2ccc(-c3ccccc3)cc2)cc1CSCC(=O)O,-7.93 (active)
24,FC(F)(F)c1cnc(Oc2ccccc2-c2nnc(-c3ccc(Cl)cc3)o2)c(Cl)c1,inactive
25,O=C(CN1CCCCCC1)Nc1ccc(Br)cc1[N+](=O)[O-],inactive
26,Oc1ccccc1N1CCN(c2ncnc3sc(-c4ccccc4)cc23)CC1,-9.36 (active)

row,Structure (SMILES),B-score
1,Cc1ccc(OCC(=O)NC(C)c2ccccc2)cc1C (stereo unspecified),inactive
2,COc1cc(NS(=O)(=O)c2ccc(NC(=O)CN3C(=O)c4ccccc4C3=O)cc2)ncn1,inactive
3,CC1CCN(c2ccc(S(=O)(=O)Nc3cc(C(=O)O)cc(C(=O)O)c3)cc2[N+](=O)[O-])CC1,inactive
4,CCc1cccc(CC)c1NC(=O)COc1ccccc1C(=O)c1cc(C#N)c(=O)n(C2CCCCC2)c1,inactive
5,Cc1cc(C)c(NC(=O)C[N+](C)(C)CC(O)COc2cccc3ccccc23)c(C)c1 (stereo unspecified),inactive
6,c1ccc(-c2cc3c(NCC4COc5ccccc5O4)ncnc3s2)cc1 (stereo unspecified),inactive
7,COc1cc(/C=C(\C#N)c2nc3ccccc3[nH]2)ccc1O,-8.51 (active)
8,Cn1nccc1C(=O)NC1CCCc2c1cnn2-c1ccccc1F (stereo unspecified),inactive
9,CCCc1ccc(OCc2ccc(C(=O)N/N=C/c3cccc([N+](=O)[O-])c3)o2)c(OC)c1,inactive
10,FC(F)(F)C1CCCN(c2nsc3ccccc23)C1 (stereo unspecified),inactive
11,OC1CCCN(c2ncnc3c2nnn3Cc2c(F)cccc2Cl)C1 (stereo unspecified),inactive
12,CN(C)CCOc1ccc(Cl)cc1C(C)(C)C,-7.65 (active)
13,COc1ccccc1C(=O)N/C(=C/c1ccc2c(c1)OCO2)C(=O)Nc1cccc(C(=O)O)c1,inactive
14,COc1ccc(C2c3ccc(O)cc3Oc3ncn(CCCO)c(=N)c32)cc1OC (stereo unspecified),inactive
15,Cc1cc(C(=O)NC2CCCc3c2cnn3-c2cccc(C)c2C)c(C)o1 (stereo unspecified),inactive
16,CC(C)[C@H](NC(=O)c1ccc(F)cc1)C(=O)OCC(=O)NC(=O)c1cccn1C,inactive
17,CCOC(=O)c1ccc(-n2c(CCC(=O)O)ccc2-c2ccccc2)cc1,inactive
18,CC(C)=CCN1CCN(CCCc2ccccc2)CC1CCO (stereo unspecified),inactive
19,CC(C)C(=O)Nc1cccc(NC(=S)NC(=O)C(c2ccccc2)c2ccccc2)c1,inactive
20,COc1cccc(/C=N/Nc2cc(C)nc(-c3ccccc3O)n2)c1O,-11.4 (active)
21,CC(C)c1ccc2c(c1)c(SC(C)(C)C)c(CC(C)(C)C(=O)O)n2Cc1ccc(Cl)cc1,-7.99 (active)
22,CCCCCCOc1ccc(OC(=O)c2cccnc2)cc1,inactive
23,Clc1ccc(COn2c(-c3ccc(Cl)cc3Cl)nc3ncccc32)cc1,-8.26 (active)
24,CCC1CCCCN1CCCNC(=O)c1cc2c(Cl)nc3ccccc3c2s1 (stereo unspecified),-8.65 (active)
25,CC(=O)N/C(=C\c1ccc(F)cc1)C(=O)NC(Cc1ccccc1)C(=O)O (stereo unspecified),inactive
26,N/C(=N\OC(=O)COc1ccc([N+](=O)[O-])cc1)c1ccc(Br)cc1,inactive

row,Structure (SMILES),B-score
1,CCCCOc1ccc(C(C)(O)CCN2CCOCC2)cc1 (stereo unspecified),inactive
2,Cc1ccc(C)c(NC(=O)NNC(=O)c2ccc3ccccc3c2O)c1,inactive
3,CN(Cc1ccccc1F)C(=O)C(Cc1ccccc1)NC(=O)c1ccccc1 (stereo unspecified),-7.13 (active)
4,NS(=O)(=O)c1ccc(CCNS(=O)(=O)c2cccc3cccnc23)cc1,inactive
5,Cc1nc(N2CCN(c3ccccn3)CC2)c2c(C)c(C(=O)Nc3ccc(F)c(Cl)c3)sc2n1,inactive
6,COc1ccc(C(=O)Nc2ccc(C(=O)NCC3CCCO3)cc2)c(OC)c1OC (stereo unspecified),inactive
7,CCOc1ccc(NC(=O)CN(C)CC(=O)NC(C)c2ccccc2)cc1OCC (stereo unspecified),inactive
8,O=C(CSCc1ccc(Br)cc1)Nc1ccc(S(=O)(=O)N2CCCCCC2)cc1,inactive
9,COc1ccccc1C(CNC(=O)c1cccc(NS(=O)(=O)c2ccc(Br)cc2)c1)N(C)C (stereo unspecified),-8.15 (active)
10,Cc1cccc(CC(=O)N2CCN=C2SCc2ccc([N+](=O)[O-])cc2)c1,inactive
11,CN1CCN(CCCNC(=O)c2ccc(/C=C3\Oc4ccccc4N(Cc4ccc(Cl)cc4)C3=O)cc2)CC1,-7.39 (active)
12,COCCCNC(=O)CNC(=O)c1nn(-c2ccc(OC)cc2)c(=O)c2ccccc12,inactive
13,O=C(O)CSc1c2c(nc3cc(C(=O)Nc4cccc(C(F)(F)F)c4)ccc13)CCCC2,inactive
14,CCN(CC)CCN(C(=O)c1ccc(S(=O)(=O)N2CCOCC2)cc1)c1nc2cc3c(cc2s1)OCCO3,inactive
15,CC(C)(C)n1ncc2c(=O)n(Cc3ccc(Cl)cc3)cnc21,inactive
16,CC(C)Oc1ccc(CN2CCC(n3nccc3NC(=O)c3cccnc3)CC2)cc1,inactive
17,O=C(O)c1cccc2c1C(=O)N(C1CCCC1)C2,inactive
18,CCC(C(=O)OC)n1cnc2scc(-c3ccc(C)cc3)c2c1=O (stereo unspecified),inactive
19,COc1ccc(NS(=O)(=O)c2ccc(N3CCN(CCO)CC3)c([N+](=O)[O-])c2)cc1,inactive
20,COc1cccc(C(=O)N/N=C(\C)c2cccc(NC(=O)c3ccc(F)cc3)c2)c1OC,-7.56 (active)
21,CSc1nnnn1-c1c(C)cc(C)cc1C,inactive
22,O=C(NCC1CCCO1)c1cc2c([nH]c3ccccc32)c(-c2ccc(F)cc2)n1 (stereo unspecified),-11.5 (active)
23,CCOC(=O)c1c(NC(=O)C(C)Sc2c[nH]c3ccccc23)sc2c1CCC2 (stereo unspecified),-7.36 (active)
24,COc1ccc(-c2csc3ncnc(N4CCN(S(=O)(=O)c5ccccc5C#N)CC4)c23)cc1,inactive
25,Cc1[nH]n(-c2cccc(Cl)c2)c(=O)c1/C=N/n1c(C)nc2ccccc2c1=O,inactive
26,O=C(Oc1ccc([N+](=O)[O-])cc1)c1ccc(Cl)c(S(=O)(=O)N2CCCCC2)c1,inactive

row,Structure (SMILES),B-score
1,Cc1ccc(S(=O)(=O)NCc2csc(C)n2)c(C)c1,inactive
2,Cc1cccc(-c2nc3ccc(C(=O)NCCN4CCN(C)CC4)cc3nc2-c2cccc(C)c2)c1,-8.03 (active)
3,O=C(COc1ccc(Cl)cc1[N+](=O)[O-])N1CCCCC1,inactive
4,CC1=C(C(=O)N(C)C)C(c2ccccc2OC(F)F)NC(=O)N1 (stereo unspecified),inactive
5,Cc1ccc(OCCCn2c(=O)oc3ccccc32)cc1,inactive
6,O=C(NCc1ccccc1)[C@H]1C[C@@H]1[C@H](NP(=O)(c1ccccc1)c1ccccc1)c1ccccc1,inactive
7,CCCNC(=O)CCn1nc(-c2ccccc2)c2ccccc2c1=O,inactive
8,O=C(NC(Cc1ccccc1)C(=O)N1CCCC1C(=O)O)c1ccccc1 (stereo not drawn) (Bz-Phe-Pro-OH; configuration not given here),inactive
9,CCOc1ccc(N(C)S(=O)(=O)c2cnc[nH]2)cc1,inactive
10,C=CCn1c(SCC(=O)Nc2nc3ccccc3s2)nnc1-c1ccccc1O,inactive
11,O=C(NC1(C(F)(F)F)NC(=O)N(Cc2cccnc2)C1=O)c1ccccc1Cl (stereo unspecified),inactive
12,COc1ccc(N2CCN(S(=O)(=O)c3ccc4c(c3)N(C(C)=O)CCO4)CC2)cc1,inactive
13,Nc1cc(N)nc(SCc2ccc(Cl)cc2)n1,inactive
14,COc1ccccc1-c1cnn2c(N3CCOCC3)cc(C)nc12,inactive
15,CCCN(CCC)c1nc2c(C)cccn2c(=O)c1/C=C1/SC(=S)N(Cc2ccco2)C1=O,inactive
16,CCC(Oc1ccccc1C)C(=O)Nc1ccc(S(=O)(=O)Nc2cc(C)on2)cc1 (stereo unspecified),inactive
17,CC1(C)C=C2[C@H]3CC[C@@H]4[C@@]5(C)CCC(=O)C(C)(C)[C@@H]5CC[C@@]4(C)[C@]3(C)CC[C@@]2(C(=O)O)CC1,-9.3 (active)
18,Cc1cc(C(=O)OCC(=O)Nc2ccc(F)c(F)c2)c(C)o1,inactive
19,CCCCn1c(N)c(N(CC)C(=O)c2ccccc2C(F)(F)F)c(=O)[nH]c1=O,inactive
20,C#CC(CCN1CCCCC1)(OC)c1ccccc1 (stereo unspecified),-8.27 (active)
21,CCCN(c1ccc(C)cc1)c1nc(=O)c2cccnc2s1,inactive
22,Cc1ccc(SCC(=O)c2cc(C)c(OC(=S)N(C)C)c(C)c2)cc1,-8.33 (active)
23,Cc1ccccc1-n1nc(SCC(=O)O)sc1=S,inactive
